Experimental data of several laboratories.
Each line is one published result; the experiments were not run side by side.
Si: Sucrase-isomaltase, intestinal (Si, Rattus norvegicus, UniProt P23739)
ESR1: Estrogen receptor (ESR1, Homo sapiens, UniProt P03372)
TYR: Tyrosinase (TYR, Homo sapiens, UniProt P14679)
Abl2: Abl2 (Mus musculus, UniProt Q4JIM5)
NR3C1: Glucocorticoid receptor (NR3C1, Homo sapiens, UniProt P04150)
PIK3C3: Phosphatidylinositol 3-kinase catalytic subunit type 3 (PIK3C3, Homo sapiens, UniProt Q8NEB9)

With `CNc1cc(Oc2cc(C(=O)Nc3cc(N4CCN(C)CC4)cc(C(F)(F)F)c3)ccc2C)ncn1` the inhibition was -39.3% (PAN2-PAN3 deadenylation complex subunit PAN3 (Homo sapiens, UniProt Q58A45); target engagement in cells, inhibitor, chemoproteomics; Huh-7; 1 µM).
`O=c1c(O[C@@H]2O[C@H](CO)[C@@H](O)[C@H](O)[C@H]2O)c(-c2ccc(O)c(O)c2)oc2cc(O)cc(O)c12` gave an inhibition of 21.4% (Si; enzyme activity, inhibitor; 25 µg/mL).
`Oc1cccc(Nc2nc(-c3ccc(F)cc3F)cs2)c1` gave an inhibition of 11.2% (ESR1; cell-free assay; 10 µM).
The inhibition of `O=C1N=C(N2CCCCN2)S/C1=C\c1ccc(F)cc1O` is reported as less than 10% (Nociceptin receptor (OPRL1, Homo sapiens, UniProt P41146); ligand displacement, radioligand; 10 µM).
The inhibition of `Cc1ccc(C(C)C)cc1NC(=O)COC(=O)c1ccc(O)cc1` is reported as 53.8% (TYR; enzyme activity, inhibitor; 50 µg/mL).
With `Ic1cccc2cnccc12` the inhibition was 100% (NAD(+) hydrolase SARM1 (SARM1, Homo sapiens, UniProt Q6SZW1); enzyme activity, inhibitor; 10 µM).
The inhibition of `O=C(Nc1ccc(S(=O)(=O)N2CCC(Cl)CC2)cc1)c1ccc([N+](=O)[O-])o1` is reported as 0% (ESR1; ligand displacement, radioligand; 10 µM).
`CNC(=O)c1cc(Oc2ccc(NC(=O)Nc3ccc(Cl)c(C(F)(F)F)c3)cc2)ccn1` gave an inhibition of 16% (Abl2; enzyme activity, inhibitor; 0.3 µM).
With `O=c1c(O[C@@H]2O[C@@H](CO)[C@H](O)[C@H]2O)c(-c2ccc(O)c(O)c2)oc2cc(O)cc(O)c12` the inhibition was 31.5% (Si; enzyme activity, inhibitor; 50 µg/mL).
With `COc1cc(NC(C)=O)c(Cl)cc1C(=O)Nc1nccs1` the inhibition was 11% (NR3C1; cell-free assay; 10 µM).
With `N#Cc1cc(Cn2c(N3CCCC3)nc3ccccc32)ccc1F` the inhibition was 16.1% (Alpha-2C adrenergic receptor (ADRA2C, Homo sapiens, UniProt P18825); ligand displacement; 10 µM).
With `CCN(CC)c1ccc(C2Nc3ccc(C(=O)c4ccccc4)cc3NC3=C2C(=O)CC(C)(C)C3)cc1` (stereo not shown) the inhibition was 12% (Prostaglandin E2 receptor EP3 subtype (PTGER3, Homo sapiens, UniProt P43115); ligand displacement, radioligand; 10 µM).
`Cc1ccc(C(C)C)cc1NC(=O)COC(=O)c1cccc(O)c1` gave an inhibition of 61.2% (TYR; enzyme activity, inhibitor; 50 µg/mL).
`O=C(c1ccc(F)cc1)N(Cc1ccccc1)C1CCCCC1` has an inhibition of 9% (NR3C1; cell-free assay; 10 µM).
`Cc1ccc(C(C)C)cc1NC(=O)COC(=O)/C=C/c1ccc(O)cc1` has an inhibition of 55.8% (TYR; enzyme activity, inhibitor; 50 µg/mL).
The inhibition of `CCN(Cc1ccccc1C(F)(F)F)C(=O)C1CCN(S(=O)(=O)c2ccc3[nH]ncc3c2)CC1` is reported as 8% (ESR1; ligand displacement, radioligand; 10 µM).
`O=C1OC[C@H]2OC(=O)c3cc(O)c(O)c(O)c3-c3c(O)c(O)c(O)c4c3C(=O)O[C@H]([C@H]3OC(=O)c5c-4c(O)c(O)c(O)c5[C@H]3O)[C@@H]2OC(=O)c2cc(O)c(O)c(O)c2-c2c1cc(O)c(O)c2O` has an inhibition of 25.7% (Si; enzyme activity, inhibitor; 25 µg/mL).
The inhibition of `CN(C)C1CCN(CC#Cc2nn(C3CCCC3)c3nc(NCc4ccccc4)ncc23)C1` (stereo not shown) is reported as -1% (Inhibitor of nuclear factor kappa-B kinase subunit beta (IKBKB, Homo sapiens, UniProt O14920); enzyme activity, inhibitor, FRET; 0.1 µM).
For `O=C(c1ccc(Cl)cc1)N(Cc1ccccc1)C1CCCCC1`, the inhibition was -12.4% (5-hydroxytryptamine receptor 1A (HTR1A, Homo sapiens, UniProt P08908); ligand displacement, radioligand; 10 µM).
For `Cc1ccc(C(C)C)cc1NC(=O)COC(=O)/C=C/c1ccc(Cl)cc1`, the inhibition was 57.4% (TYR; enzyme activity, inhibitor; 50 µg/mL).
For `Cn1cnc(Br)c1C1=CN(c2ncnc3[nH]cnc23)CCS1`, the inhibition was 91.3% (cAMP-dependent protein kinase catalytic subunit beta (PRKACB, Homo sapiens, UniProt P22694); enzyme activity, inhibitor, radiometric; 2 µM).
With `CS(=O)(=O)Nc1cccc(-c2csc(NC(=O)CSc3nc4nccnc4c(=O)n3CCc3ccccc3)n2)c1` the inhibition was 9% (PIK3C3; enzyme activity, inhibitor; 10 µM).
`CN1CC(Oc2cnc(C#N)cc2-c2ccn3nc(NC(=O)C4CC4)cc3c2)C1` has an inhibition of -8% (Eukaryotic translation initiation factor 2-alpha kinase 1 (EIF2AK1, Homo sapiens, UniProt Q9BQI3); enzyme activity, inhibitor; 1 µM).
`Cc1ccc(Nc2nccc(N(C)c3ccc4c(C)n(C)nc4c3)n2)cc1S(N)(=O)=O` gave an inhibition of 76% (Abl2; enzyme activity, inhibitor; 10 µM).
The inhibition of `O=C(CSc1nc2nccnc2c(=O)n1CCc1ccccc1)Nc1nccs1` is reported as 28% (PIK3C3; enzyme activity, inhibitor; 10 µM).
